Test results: ChEMBL document CHEMBL4689842, “EUbOPEN Chemogenomics Library wave 1” (2021)

System: HEK-293T
Assay: Multiplex assay against HEK293T;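 as to Population Tubulin-Different-Phenotype (%): share of the cells with healthy nuclei that show this phenotype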
Format: toxicity, cell-based
Conditions: human
Summary of the method: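 Live cells were stained at seeding with Hoechst33342, BioTracker Green Microtubule Cytoskeleton Dye, MitoTracker Red and Annexin V Alexa Fluor 680. Following compound addition, they were imaged on a CQ1 microscope at 37°C and 5% CO2 and gated by CellPathfinder machine learning into Hoechst high-intensity objects or normal cells, with normal cells split into healthy, pyknosed or fragmented nuclei and pyknosed cells into mitotic or apoptotic. Tubulin, mitochondrial-mass and membrane-permeability phenotypes are per cents of healthy-nucleus cells.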

[1] = 12 h, 1 µM, compound concentration 1 uM, replicate 1
[2] = 12 h, 1 µM, compound concentration 1 uM, replicate 2
[3] = 12 h, 10 µM, compound concentration 10 uM, replicate 1
[4] = 12 h, 10 µM, compound concentration 10 uM, replicate 2
[5] = 24 h, 1 µM, compound concentration 1 uM, replicate 1
[6] = 24 h, 1 µM, compound concentration 1 uM, replicate 2
[7] = 24 h, 10 µM, compound concentration 10 uM, replicate 1
[8] = 24 h, 10 µM, compound concentration 10 uM, replicate 2
[9] = 48 h, 1 µM, compound concentration 1 uM, replicate 1
[10] = 48 h, 1 µM, compound concentration 1 uM, replicate 2
[11] = 48 h, 10 µM, compound concentration 10 uM, replicate 1
[12] = 48 h, 10 µM, compound concentration 10 uM, replicate 2

Cl.N#Cc1ccc2[nH]cc(CCCCN3CCN(c4ccc5oc(C(N)=O)cc5c4)CC3)c2c1 [VILAZODONE HYDROCHLORIDE] was tested, and the “Population Apoptotic (%)” value [1] was 53%, the “Population Healthy Nuclei (%)” value [1] was 49% and the “Population Hoechst High Intensity Objects (%)” value [1] was 9%. For the same molecule, the “Population Membrane Permeable-Phenotype (%)” value [1] was 1%, the “Population Mitochondria Different-Phenotype (%)” value [1] was 93% and the “Population Mitotic Cells (%)” value [1] was 46%. For the same molecule, the “Population Normal (%)” value [1] was 90%, the “Population Pyknosed Nuclei (%)” value [1] was 44% and the “Population Tubulin-Different-Phenotype (%)” value [1] was 78%. For the same molecule, the “Total Cell Count” value [1] was 364, the “Population Apoptotic (%)” value [2] was 20% and the “Population Fragmented Nuclei (%)” value [2] was 6%. The “Population Healthy Nuclei (%)” value [2] was 32%, the “Population Hoechst High Intensity Objects (%)” value [2] was 3% and the “Population Membrane Permeable-Phenotype (%)” value [2] was 6%. The “Population Mitochondria Different-Phenotype (%)” value [2] was 67%, the “Population Mitotic Cells (%)” value [2] was 79% and the “Population Normal (%)” value [2] was 96%. For the same molecule, the “Population Pyknosed Nuclei (%)” value [2] was 61%, the “Population Tubulin-Different-Phenotype (%)” value [2] was 69% and the “Total Cell Count” value [2] was 138. For the same molecule, the “Population Apoptotic (%)” value [3] was 93%, the “Population Healthy Nuclei (%)” value [3] was 8% and the “Population Hoechst High Intensity Objects (%)” value [3] was 25%. For the same molecule, the “Population Membrane Permeable-Phenotype (%)” value [3] was 0%, the “Population Mitochondria Different-Phenotype (%)” value [3] was 100% and the “Population Mitotic Cells (%)” value [3] was 6%. The “Population Normal (%)” value [3] was 74%, the “Population Pyknosed Nuclei (%)” value [3] was 78% and the “Population Tubulin-Different-Phenotype (%)” value [3] was 92%. The “Total Cell Count” value [3] was 198, the “Population Apoptotic (%)” value [4] was 82% and the “Population Fragmented Nuclei (%)” value [4] was 12%. For the same molecule, the “Population Healthy Nuclei (%)” value [4] was 16%, the “Population Hoechst High Intensity Objects (%)” value [4] was 23% and the “Population Membrane Permeable-Phenotype (%)” value [4] was 23%. For the same molecule, the “Population Mitochondria Different-Phenotype (%)” value [4] was 84%, the “Population Mitotic Cells (%)” value [4] was 17% and the “Population Normal (%)” value [4] was 76%. For the same molecule, the “Population Pyknosed Nuclei (%)” value [4] was 70%, the “Population Tubulin-Different-Phenotype (%)” value [4] was 96% and the “Total Cell Count” value [4] was 199. The “Population Apoptotic (%)” value [5] was 52%, the “Population Fragmented Nuclei (%)” value [5] was 6% and the “Population Healthy Nuclei (%)” value [5] was 58%. The “Population Hoechst High Intensity Objects (%)” value [5] was 6%, the “Population Membrane Permeable-Phenotype (%)” value [5] was 3% and the “Population Mitochondria Different-Phenotype (%)” value [5] was 87%. The “Population Mitotic Cells (%)” value [5] was 47%, the “Population Normal (%)” value [5] was 93% and the “Population Pyknosed Nuclei (%)” value [5] was 34%. For the same molecule, the “Population Tubulin-Different-Phenotype (%)” value [5] was 71%, the “Total Cell Count” value [5] was 412 and the “Population Apoptotic (%)” value [6] was 32%. The “Population Fragmented Nuclei (%)” value [6] was 5%, the “Population Healthy Nuclei (%)” value [6] was 43% and the “Population Hoechst High Intensity Objects (%)” value [6] was 5%. For the same molecule, the “Population Membrane Permeable-Phenotype (%)” value [6] was 2%, the “Population Mitochondria Different-Phenotype (%)” value [6] was 60% and the “Population Mitotic Cells (%)” value [6] was 67%. For the same molecule, the “Population Normal (%)” value [6] was 94%, the “Population Pyknosed Nuclei (%)” value [6] was 50% and the “Population Tubulin-Different-Phenotype (%)” value [6] was 58%. The “Total Cell Count” value [6] was 165, the “Population Apoptotic (%)” value [7] was 98% and the “Population Fragmented Nuclei (%)” value [7] was 19%. The “Population Healthy Nuclei (%)” value [7] was 5%, the “Population Hoechst High Intensity Objects (%)” value [7] was 21% and the “Population Membrane Permeable-Phenotype (%)” value [7] was 0%. For the same molecule, the “Population Mitochondria Different-Phenotype (%)” value [7] was 100%, the “Population Mitotic Cells (%)” value [7] was 1% and the “Population Normal (%)” value [7] was 78%. The “Population Pyknosed Nuclei (%)” value [7] was 74%, the “Population Tubulin-Different-Phenotype (%)” value [7] was 100% and the “Total Cell Count” value [7] was 215. For the same molecule, the “Population Apoptotic (%)” value [8] was 92%, the “Population Fragmented Nuclei (%)” value [8] was 10% and the “Population Healthy Nuclei (%)” value [8] was 12%. For the same molecule, the “Population Hoechst High Intensity Objects (%)” value [8] was 25%, the “Population Membrane Permeable-Phenotype (%)” value [8] was 11% and the “Population Mitochondria Different-Phenotype (%)” value [8] was 94%. For the same molecule, the “Population Mitotic Cells (%)” value [8] was 7%, the “Population Normal (%)” value [8] was 74% and the “Population Pyknosed Nuclei (%)” value [8] was 76%. For the same molecule, the “Population Tubulin-Different-Phenotype (%)” value [8] was 94%, the “Total Cell Count” value [8] was 186 and the “Population Apoptotic (%)” value [9] was 32%. The “Population Healthy Nuclei (%)” value [9] was 75%, the “Population Hoechst High Intensity Objects (%)” value [9] was 7% and the “Population Membrane Permeable-Phenotype (%)” value [9] was 2%. The “Population Mitochondria Different-Phenotype (%)” value [9] was 51%, the “Population Mitotic Cells (%)” value [9] was 67% and the “Population Normal (%)” value [9] was 92%. For the same molecule, the “Population Pyknosed Nuclei (%)” value [9] was 15%, the “Population Tubulin-Different-Phenotype (%)” value [9] was 57% and the “Total Cell Count” value [9] was 639. For the same molecule, the “Population Apoptotic (%)” value [10] was 33%, the “Population Fragmented Nuclei (%)” value [10] was 9% and the “Population Healthy Nuclei (%)” value [10] was 68%. For the same molecule, the “Population Hoechst High Intensity Objects (%)” value [10] was 4%, the “Population Membrane Permeable-Phenotype (%)” value [10] was 6% and the “Population Mitochondria Different-Phenotype (%)” value [10] was 32%. The “Population Mitotic Cells (%)” value [10] was 66%, the “Population Normal (%)” value [10] was 95% and the “Population Pyknosed Nuclei (%)” value [10] was 22%. The “Population Tubulin-Different-Phenotype (%)” value [10] was 51%, the “Total Cell Count” value [10] was 263 and the “Population Apoptotic (%)” value [11] was 94%. For the same molecule, the “Population Fragmented Nuclei (%)” value [11] was 27%, the “Population Healthy Nuclei (%)” value [11] was 0% and the “Population Hoechst High Intensity Objects (%)” value [11] was 16%. The “Population Membrane Permeable-Phenotype (%)” value [11] was 0%, the “Population Mitochondria Different-Phenotype (%)” value [11] was 100% and the “Population Mitotic Cells (%)” value [11] was 5%. The “Population Normal (%)” value [11] was 83%, the “Population Pyknosed Nuclei (%)” value [11] was 72% and the “Population Tubulin-Different-Phenotype (%)” value [11] was 0%. The “Total Cell Count” value [11] was 248, the “Population Apoptotic (%)” value [12] was 95% and the “Population Fragmented Nuclei (%)” value [12] was 13%. The “Population Healthy Nuclei (%)” value [12] was 12%, the “Population Hoechst High Intensity Objects (%)” value [12] was 30% and the “Population Membrane Permeable-Phenotype (%)” value [12] was 17%. The “Population Mitochondria Different-Phenotype (%)” value [12] was 88%, the “Population Mitotic Cells (%)” value [12] was 4% and the “Population Normal (%)” value [12] was 69%. The “Population Pyknosed Nuclei (%)” value [12] was 73%, the “Population Tubulin-Different-Phenotype (%)” value [12] was 94% and the “Total Cell Count” value [12] was 191.
